In PubChem BioAssay:
Inconclusive results are not listed.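 Rule for the calls, unless noted: active = inhibition over a set limit, the all-compound mean plus 3 SD, in both replicate runs; inconclusive = over that limit in just one replicate run; inactive = at or under that limit in both runs.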

Tests used:
[1] = OD615 S. cerevisiae growth inhibition, permissive medium, pilot counter-assay, permissive growth control for S. cerevisiae lifespan shortening project (AID 705;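 active = growth inhibition above 25% in both replicates, a cutoff set 3 SD above the mean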); conditions: OD615, 24 h, at 10 µM, hits give high values
How it was run: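 System: engineered DeaD yeast; Medium: permissive raffinose/galactose medium; Compound dosing: 10 µM single dose, 0.25% DMSO; Incubation: 4 h cell pre-growth, 24 h exposure at 30 °C; Technique: OD at 615 nm; Evaluation: growth inhibition from lowered OD615 after 24 h.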

[2] = Restrictive medium S. cerevisiae growth inhibition, OD615, pilot screen of yeast lifespan reduction project, restrictive growth control (AID 706;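 active = growth inhibition above a set limit, 3 SD over mean compound inhibition, in both replicates, cut at about 43% in these data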;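 note: modified DeaD lifespan yeast strain shifted to restrictive glucose medium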); conditions: OD615, 48 h, at 10 µM, hits give high values
How it was run: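 Material: modified S. cerevisiae; buffer or medium: CSMM-D glucose medium; doses: one concentration, 10 µM final, 0.25% DMSO; incubation: 48 h compound exposure at 30 °C; detection: optical density at 615 nm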

[3] = viability gain of MRP-1-high H69AR cells under doxorubicin, pilot screen, MRP-1 activator project, CellTiter-Glo, duplicate (AID 807;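 active = viability increase at or above a cutoff of the median across tested compounds plus 3 SD, cut at about 8.5% in these data, passing the limit was not always enough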;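 note: compound pretreatment 18-22 h then 72 h combined with doxorubicin; 0% = doxorubicin alone and 100% = vehicle without doxorubicin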); conditions: H69AR viability with doxorubicin, CellTiter-Glo luminescence; at 10 µM; hits give high values
[4] = growth suppression of beta-catenin knockout HCT116, pilot screen, human colon tumor cells (AID 823;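 active = cell viability at or below a set limit in both duplicate runs, the limit being the all-compound median minus 4 SD, cut at about 23% in these data, passing the limit was not always enough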;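 note: 0% = wells killed by 20 µM Hyamine and 100% = untreated DMSO cell wells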); conditions: CellTiter-Glo, 60 h, at 10 µM, hits give low values
[5] = growth suppression of PTEN-deleted HCT116, pilot screen, cell-based, HCT116 clonal line, CellTiter-Glo (AID 824;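 active = viability at or below 27.92% in each of two runs, the all-compound median minus 4 SD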;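 note: 0% = 20 µM Hyamine control and 100% = vehicle cell control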); conditions: 60 h, at 10 µM, hits give low values
[6] = inhibitors of the yeast RAM network, pilot screen, dse1pr::URA3 reporter, 5-FOA selection (AID 869);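 note: 0% = DMSO wells with no growth and 100% = 10 µM 1-NA-PP1 with full growth; RAM network block rescues cells from 5-FOA so hits raise OD615 growth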; conditions: S. cerevisiae dse1pr::URA3 5-FOA growth, OD615, 2 d; at 10 µM; hits give high values; strain carries analog-sensitive mutant Cbk1 kinase
[7] = RAM signaling pathway blockade in yeast – S. cerevisiae, Pdr1DBD-CYC8 efflux-inhibited sensitized strain, primary screen (AID 1298;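 active = RAM network inhibition above 8.4% in each of two replicates, 3 SD over the compound average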;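 note: 0% = DMSO untreated cells without growth and 100% = 10 µM 1-NA-PP1 full growth; higher means more yeast growth rescued from 5-FOA killing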); conditions: S. cerevisiae cbk1-as DSE1-URA3 strain, 5-FOA growth OD615, 2 d; at 50 µM; hits give high values

COC1=C(OC)c2ccccc2C(C(=O)O)N/C1=C(/C)Nc1ccncc1 (stereo not drawn)
inactive: growth inhibition [1] -5.63% | growth inhibition [2] -2.54% | viability increase [3] -0.91% | viability [4] 94.7% | viability [5] 91.5% | inhibition [6] 1.11% | RAM network inhibition [7] -1.82%

Cc1cc(C(=O)Nc2nnc(C3CCCCC3)s2)cs1
inactive: growth inhibition [1] -9.12% | growth inhibition [2] 1.04% | viability increase [3] 1.38% | viability [4] 94.7% | viability [5] 101% | inhibition [6] 4.87% | RAM network inhibition [7] 9.03%

O=C(Cn1cc2c(n1)CCCC2)Nc1ccccc1Cl
inactive: growth inhibition [1] -4.82% | growth inhibition [2] -3.03% | viability increase [3] -1.53% | viability [4] 99.4% | viability [5] 98.9% | inhibition [6] 1.91% | RAM network inhibition [7] 1.47%

CC(=O)NCC(=O)OCC(=O)c1ccc(C)c(C)c1
inactive: growth inhibition [1] -7.93% | growth inhibition [2] -2.07% | viability increase [3] -1.39% | viability [4] 88.8% | viability [5] 95.1% | inhibition [6] 0.75% | RAM network inhibition [7] -0.41%

COc1ccc(C2C(C(=O)N3CCCC3)c3cc(OC)c(OC)cc3C(=O)N2C)cc1OC (stereo not drawn)
inactive: growth inhibition [1] -6.69% | growth inhibition [2] -25.4% | viability increase [3] -1.65% | viability [4] 105% | viability [5] 100% | inhibition [6] 1.54% | RAM network inhibition [7] 2.23%

COc1ccc(-c2nnc(SCC(=O)NC(C)C)n2CC2CCCO2)cc1OC (stereo not drawn)
inactive: growth inhibition [1] 1.07% | growth inhibition [2] -3.87% | viability increase [3] 0.35% | viability [4] 103% | viability [5] 98.3% | inhibition [6] 1.69% | RAM network inhibition [7] -0.58%

O=C(c1cc2ccccn2n1)N1CCN(c2ccccn2)CC1
inactive: growth inhibition [1] -2.62% | growth inhibition [2] 7.25% | viability increase [3] 2.16% | viability [4] 103% | viability [5] 106% | inhibition [6] 0.94% | RAM network inhibition [7] 4.4%

Cc1ccccc1-n1c(Cn2c(=O)sc3ccccc32)nnc1SCC(=O)N1CCOCC1
inactive: growth inhibition [1] -5.92% | growth inhibition [2] -11.6% | viability increase [3] -1.91% | viability [4] 102% | viability [5] 100% | inhibition [6] 1.56% | RAM network inhibition [7] 1.01%

CCS(=O)(=O)N1CCN(Cc2nc3ccccc3c(=O)[nH]2)CC1
inactive: growth inhibition [1] -12.6% | growth inhibition [2] -14.4% | viability increase [3] 0.44% | viability [4] 97.5% | viability [5] 91.8% | inhibition [6] 1.33% | RAM network inhibition [7] 6.05%

Cc1cc(C)n2nc(SCC#N)nc2n1
inactive: growth inhibition [1] -7.25% | growth inhibition [2] -4.04% | viability increase [3] -2.41% | viability [4] 95.4% | viability [5] 95.4% | inhibition [6] 0.2% | RAM network inhibition [7] 4.36%

O=C(Nc1ccccc1)C1CC(=O)N(C2CCCCC2)C1 (stereo not drawn)
inactive: growth inhibition [1] -8.56% | growth inhibition [2] 7.07% | viability increase [3] 1.42% | viability [4] 105% | viability [5] 101% | inhibition [6] 1.58% | RAM network inhibition [7] 3.42%

CCOC(=O)Cn1c(=O)oc2cc(S(=O)(=O)Nc3c(C)cc(C)cc3C)ccc21
inactive: growth inhibition [1] -11.4% | growth inhibition [2] -14.1% | viability increase [3] -2.56% | viability [4] 94.5% | viability [5] 95.3% | inhibition [6] 0.86% | RAM network inhibition [7] 4.9%

N#CC1=C2SCN(c3ccccc3)CN2C(=O)CC1c1c(Cl)cccc1Cl (stereo not drawn)
inactive: growth inhibition [1] -3.85% | growth inhibition [2] 18.9% | viability increase [3] -7.7% | viability [4] 84.3% | viability [5] 93% | inhibition [6] 1.14% | RAM network inhibition [7] 4.42%

COc1cc(NC(=O)C(F)(F)F)cc(OC)c1
inactive: growth inhibition [1] -10.5% | growth inhibition [2] -13.3% | viability increase [3] -0.69% | viability [4] 98.2% | viability [5] 108% | inhibition [6] 0.22% | RAM network inhibition [7] 1.3%

Cc1cc(C)c(S(=O)(=O)Nc2nnc(C)s2)c(C)c1
inactive: growth inhibition [1] -20.6% | growth inhibition [2] -11.7% | viability increase [3] 3.99% | viability [4] 102% | viability [5] 99.3% | inhibition [6] 0.87% | RAM network inhibition [7] 8.49%

COC(=O)C(CCSC)NC(=O)Cn1ncc2c(=O)oc3ccc(C)cc3c21 (stereo not drawn)
inactive: growth inhibition [1] 6.62% | growth inhibition [2] -7.95% | viability increase [3] -3.14% | viability [4] 113% | viability [5] 91.3% | inhibition [6] 0.875% | RAM network inhibition [7] 1.93%

CC(=O)c1ccc(NC(=O)C2CCCN2S(=O)(=O)c2cccc3cccnc23)cc1 (stereo not drawn)
inactive: growth inhibition [1] -11.2% | growth inhibition [2] -8.78% | viability increase [3] -1.7% | viability [4] 98.1% | viability [5] 95.8% | inhibition [6] 0.505% | RAM network inhibition [7] 5.11%

COC(=O)C1=C(C)n2cnnc2NC1c1ccc(Cl)cc1 (stereo not drawn)
inactive: growth inhibition [1] 0.905% | growth inhibition [2] -4.44% | viability increase [3] 0.28% | viability [4] 104% | viability [5] 97.2% | inhibition [6] 1.27% | RAM network inhibition [7] -0.92%

CCCCC(CC)CNC(=O)c1cccs1 (stereo not drawn)
inactive: growth inhibition [1] 6.58% | growth inhibition [2] 13.6% | viability increase [3] 0.39% | viability [4] 79.2% | viability [5] 85.8% | inhibition [6] -0.705% | RAM network inhibition [7] -1.28%

O=C(C1CCC(=O)N1Cc1cccnc1)N1CCN(c2ccc(F)cc2)CC1 (stereo not drawn)
inactive: growth inhibition [1] -0.085% | growth inhibition [2] -9.05% | viability increase [3] -2.73% | viability [4] 90.1% | viability [5] 88.4% | inhibition [6] 0.585% | RAM network inhibition [7] 5.89%

COc1ccccc1NC(=O)N1CCN(c2ccccn2)CC1
inactive: growth inhibition [1] -12.1% | growth inhibition [2] -7.1% | viability increase [3] 0.85% | viability [4] 103% | viability [5] 104% | inhibition [6] 2.67% | RAM network inhibition [7] 4.32%

CCCCn1ccc(=O)c2c(C(F)(F)F)nccc21
inactive: growth inhibition [1] -6.65% | growth inhibition [2] -11.4% | viability increase [3] -3.12% | viability [4] 87.8% | viability [5] 84.4% | inhibition [6] 1.19% | RAM network inhibition [7] -0.41%

COc1ccc(C2CC(c3cccc(C)c3)n3nc(N)nc3N2)cc1 (stereo not drawn)
inactive: growth inhibition [1] 6.39% | growth inhibition [2] 9.63% | viability increase [3] -1.84% | viability [4] 105% | viability [5] 92.8% | inhibition [6] 3.25% | RAM network inhibition [7] 1.68%

Cc1cccc(NC(=O)CC2SC(=NC3CCCCC3)NC2=O)c1 (stereo not drawn)
inactive: growth inhibition [1] -5.5% | growth inhibition [2] -21.6% | viability increase [3] 0.92% | viability [4] 99.2% | viability [5] 94.9% | inhibition [6] 0.415% | RAM network inhibition [7] 4.77%
